One experiment concerns the target ENO1 (Homo sapiens, UniProt P06733). The experiment in a line: Differential scanning fluorimetry. The format is binding. To be noted: DSF, ENO1.
In a further experiment the target is ENO2 (Homo sapiens, UniProt P09104). Kind of experiment: Differential scanning fluorimetry. Format: binding. To be noted: DSF, ENO2.
For a further experiment, the target named is GAPDH (Homo sapiens, UniProt P04406). The experiment in a line: MIDAS protein-metabolite interaction screen. The format is binding. The settings on record: significant PMI Q < 0.01.
Another experiment addresses LDHA (Homo sapiens, UniProt P00338). The experiment in a line: LDH enzyme activity assay. Format: biochemical. The settings on record: for IC50: LDHA enzyme activity, acyl-CoAs; for inhibition of LDHA enzyme activity: in vitro. The essentials: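 LDH isoform activity measured in vitro with test metabolites (adenosine nucleotides, CoA and acyl-CoAs) over a concentration range. IC50 is derived from the inhibition curves. Mode of inhibition is assessed against NAD and lactate.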

The target of a further experiment is T1, PGAM2 (Homo sapiens, UniProt P15259).
T1 sequence (P15259 1-253): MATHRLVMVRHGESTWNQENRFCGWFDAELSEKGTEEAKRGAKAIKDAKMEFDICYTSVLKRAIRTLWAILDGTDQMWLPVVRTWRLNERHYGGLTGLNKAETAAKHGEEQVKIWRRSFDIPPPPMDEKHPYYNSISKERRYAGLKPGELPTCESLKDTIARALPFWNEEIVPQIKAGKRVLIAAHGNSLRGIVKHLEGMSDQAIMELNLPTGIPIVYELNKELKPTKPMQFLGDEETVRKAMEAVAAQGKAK
The experiment in a line: MIDAS protein-metabolite interaction screen. The format is binding. The settings on record: significant PMI Q < 0.01. The essentials: (§1)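 Purified protein is separated from a defined metabolite library by a semipermeable dialysis membrane that passes metabolites but not protein, then incubated to relative equilibrium. Protein is denatured and removed. Metabolites in both chambers are quantified by flow injection analysis–MS, with methods optimized for each pool. The between-chamber fold change is normalized and corrected for nonspecific interactions.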

The target of a further experiment is T2, Sestrin2 (Homo sapiens, UniProt P58004).
T2 sequence (P58004 1-480): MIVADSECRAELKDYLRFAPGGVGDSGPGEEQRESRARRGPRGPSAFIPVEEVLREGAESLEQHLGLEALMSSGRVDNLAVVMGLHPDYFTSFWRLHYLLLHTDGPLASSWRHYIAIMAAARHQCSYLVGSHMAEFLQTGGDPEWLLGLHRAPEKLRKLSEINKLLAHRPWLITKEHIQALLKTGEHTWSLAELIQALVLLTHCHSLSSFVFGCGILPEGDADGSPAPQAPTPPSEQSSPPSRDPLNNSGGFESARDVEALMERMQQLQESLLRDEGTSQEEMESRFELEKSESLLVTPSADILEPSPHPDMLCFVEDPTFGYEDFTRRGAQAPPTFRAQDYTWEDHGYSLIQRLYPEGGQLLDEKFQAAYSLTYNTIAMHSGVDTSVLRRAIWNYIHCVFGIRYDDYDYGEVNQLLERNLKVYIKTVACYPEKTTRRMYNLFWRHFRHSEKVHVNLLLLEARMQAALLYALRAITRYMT
The experiment in a line: MIDAS protein-metabolite interaction screen. Format: binding. To be noted: significant PMI Q < 0.01. The essentials:
as §1

This note sets out measurements from publication PMC10262665 (Science (New York, N.Y.), 2023).

One may read the IC50 as the point on the concentration scale where inhibition reaches its midpoint. A high value points to weaker potency in that assay.

Some results are limits rather than exact numbers.

Chain of ENO2 (P09104 whole entry): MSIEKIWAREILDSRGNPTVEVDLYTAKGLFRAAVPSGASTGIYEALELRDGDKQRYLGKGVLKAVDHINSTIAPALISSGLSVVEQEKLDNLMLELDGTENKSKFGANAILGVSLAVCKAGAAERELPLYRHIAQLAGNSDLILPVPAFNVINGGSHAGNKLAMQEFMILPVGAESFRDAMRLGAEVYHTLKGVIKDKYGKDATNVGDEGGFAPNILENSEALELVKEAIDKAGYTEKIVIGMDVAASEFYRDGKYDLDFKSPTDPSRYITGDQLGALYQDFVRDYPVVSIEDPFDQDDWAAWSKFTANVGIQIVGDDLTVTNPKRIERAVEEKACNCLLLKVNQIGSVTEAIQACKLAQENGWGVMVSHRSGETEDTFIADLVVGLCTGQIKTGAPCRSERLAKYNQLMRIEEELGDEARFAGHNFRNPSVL
Chain of ENO1 (P06733 whole entry): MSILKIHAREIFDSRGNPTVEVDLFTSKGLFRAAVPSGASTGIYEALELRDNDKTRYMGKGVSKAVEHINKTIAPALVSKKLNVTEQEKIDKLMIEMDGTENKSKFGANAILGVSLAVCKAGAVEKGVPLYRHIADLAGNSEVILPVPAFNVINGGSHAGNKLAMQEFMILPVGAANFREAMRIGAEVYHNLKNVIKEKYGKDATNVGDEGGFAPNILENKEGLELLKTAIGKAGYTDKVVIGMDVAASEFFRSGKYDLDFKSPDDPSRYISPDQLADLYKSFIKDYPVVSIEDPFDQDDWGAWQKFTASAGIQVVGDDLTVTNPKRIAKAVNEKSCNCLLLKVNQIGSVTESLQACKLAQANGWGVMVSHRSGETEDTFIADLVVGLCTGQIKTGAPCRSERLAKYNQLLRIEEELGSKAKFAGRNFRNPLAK
Chain of GAPDH (P04406 whole entry, canonical isoform): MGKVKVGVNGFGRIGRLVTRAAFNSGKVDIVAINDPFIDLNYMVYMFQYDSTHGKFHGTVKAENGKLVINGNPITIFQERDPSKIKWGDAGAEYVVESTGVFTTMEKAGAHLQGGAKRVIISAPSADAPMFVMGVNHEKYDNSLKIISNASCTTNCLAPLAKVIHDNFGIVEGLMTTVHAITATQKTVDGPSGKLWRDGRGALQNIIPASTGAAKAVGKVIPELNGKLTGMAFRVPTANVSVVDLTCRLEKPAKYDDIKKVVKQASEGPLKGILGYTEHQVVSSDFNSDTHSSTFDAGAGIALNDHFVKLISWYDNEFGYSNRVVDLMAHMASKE

For `N[C@@H](Cc1ccc(OP(=O)(O)O)cc1)C(=O)O` [phosphotyrosine], the “thermal stabilization of protein upon ligand binding” value (shortened to “thermal stabilization”) at ENO1 and on ENO2 was “not” each time.
Consider `CC(C)(CO[P@@](=O)(O)O[P@@](=O)(O)OC[C@H]1O[C@@H](n2cnc3c(N)ncnc32)[C@H](O)[C@@H]1OP(=O)(O)O)[C@@H](O)C(=O)NCCC(=O)NCCSC(=O)CC(=O)O` [malonyl-coenzyme A], for which the MIDAS protein-metabolite interaction entry at GAPDH is given as “interacted”.
`CCCCCCCCCCCC(=O)SCCNC(=O)CCNC(=O)[C@H](O)C(C)(C)COP(=O)(O)OP(=O)(O)OC[C@H]1O[C@@H](n2cnc3c(N)ncnc32)[C@H](O)[C@@H]1OP(=O)(O)O` [C12:0-CoA, lauroyl-CoA]: the IC50 against LDHA is > 100 µM.
As to `O=C(O)[C@@H](CO)OP(=O)(O)O` [2PG, 2-phosphoglycerate], the Kd at ENO1 (read-out: apparent dissociation constant (Kd app)) came to 298 µM; at ENO2 (read-out: apparent dissociation constant (KD app)), 289 µM.
Consider `CCCCCCCCCCCCCCC(C)(C)C(=O)SCCNC(=O)CCNC(=O)C(O)C(C)(C)COP(=O)(O)OP(=O)(O)OCC1OC(n2cnc3c(N)ncnc32)C(O)C1OP(=O)(O)O` (stereo not shown) [DiMePal-CoA, reference compound], for which the “inhibition of LDHA enzyme activity” value at LDHA is recorded as “inhibited”.
Take `CCCCCC(=O)OCC(COP(=O)(O)OC1C(O)C(OP(=O)(O)O)C(OP(=O)(O)O)C(OP(=O)(O)O)C1O)OC(=O)CCCCC` (stereo not shown) [PIP3, phosphatidylinositol-3,4,5-trisphosphate C-6]: the MIDAS protein-metabolite interaction entry on PGAM2 is “interacted”.
In the case of `N[C@@H](CO)C(=O)O` [serine], the “thermal stabilization” value at ENO1 and at ENO2 was “not” in each case.
Take `CC[C@H](C)[C@H](N)C(=O)O` [isoleucine]: the MIDAS protein-metabolite interaction entry at Sestrin2 was “most enriched interactors”.
Turning to phosphate, the “thermal stabilization” value on ENO1 and at ENO2 was “not” throughout.
Consider `CCCCCCCC/C=C\CCCCCCCC(=O)SCCNC(=O)CCNC(=O)[C@H](O)C(C)(C)COP(=O)(O)OP(=O)(O)OC[C@H]1O[C@@H](n2cnc3c(N)ncnc32)[C@H](O)[C@@H]1OP(=O)(O)O` [C18:1-CoA, oleoyl-CoA], for which the IC50 against LDHA was ~1 µM.
As to `CN(CC(=O)O)C(=N)NP(=O)(O)O` [creatine-phosphate], the MIDAS protein-metabolite interaction entry at GAPDH is “interacted”.
Still for that read-out and setting: in the case of `Nc1ncnc2c1ncn2[C@@H]1O[C@@H]2COP(=O)(O)O[C@H]2[C@H]1O` [cAMP, cyclic adenosine monophosphate] it was “interacted”.
Turning to `CC(C)C[C@H](N)C(=O)O` [leucine], the MIDAS protein-metabolite interaction result at Sestrin2 is reported as “most enriched interactors”.
As for `CCCCCCCCCCCCCCCCCCCC(=O)SCCNC(=O)CCNC(=O)[C@H](O)C(C)(C)COP(=O)(O)OP(=O)(O)OC[C@H]1O[C@@H](n2cnc3c(N)ncnc32)[C@H](O)[C@@H]1OP(=O)(O)O` [C20:0-CoA, arachidoyl-CoA], on LDHA, the IC50 was ~1 µM.
Take `CSCC[C@H](N)C(=O)O` [methionine]: on Sestrin2, the MIDAS protein-metabolite interaction entry is listed as “most enriched interactors”.
For `CC(O)(CC(=O)O)CC(=O)SCCNC(=O)CCNC(=O)[C@H](O)C(C)(C)COP(=O)(O)OP(=O)(O)OC[C@H]1O[C@@H](n2cnc3c(N)ncnc32)[C@H](O)[C@@H]1OP(=O)(O)O` (stereo partly shown) [HMG-CoA, 3-hydroxy-3-methylglutaryl-CoA], the MIDAS protein-metabolite interaction entry at GAPDH is reported as “interacted”.
Consider `CC(C)(COP(=O)(O)OP(=O)(O)OC[C@H]1O[C@@H](n2cnc3c(N)ncnc32)[C@H](O)[C@@H]1OP(=O)(O)O)[C@@H](O)C(=O)NCCC(=O)NCCS` [CoA, coenzyme A], for which the “inhibition of LDHA enzyme activity” value against LDHA is “Neither”.
For the compound `CCCCCC(=O)OCC(COP(=O)(O)OC1C(O)C(O)C(OP(=O)(O)O)C(OP(=O)(O)O)C1O)OC(=O)CCCCC` (stereo not shown) [PIP2, phosphatidylinositol-4,5-bisphosphate C-6], the MIDAS protein-metabolite interaction entry at PGAM2 is recorded as “interacted”.
